Experimental data reported in PMC7134392 (ChemMedChem, 2018).

How the values were obtained:
[1] = target: T1, full-length human estrogen receptor α (Homo sapiens, UniProt P03372); test: Competitive radiometric ligand binding assay, ERα; settings: relative binding affinity, estradiol = 100; single determinations for RBA < 0.01
T1 sequence (P03372 1-595): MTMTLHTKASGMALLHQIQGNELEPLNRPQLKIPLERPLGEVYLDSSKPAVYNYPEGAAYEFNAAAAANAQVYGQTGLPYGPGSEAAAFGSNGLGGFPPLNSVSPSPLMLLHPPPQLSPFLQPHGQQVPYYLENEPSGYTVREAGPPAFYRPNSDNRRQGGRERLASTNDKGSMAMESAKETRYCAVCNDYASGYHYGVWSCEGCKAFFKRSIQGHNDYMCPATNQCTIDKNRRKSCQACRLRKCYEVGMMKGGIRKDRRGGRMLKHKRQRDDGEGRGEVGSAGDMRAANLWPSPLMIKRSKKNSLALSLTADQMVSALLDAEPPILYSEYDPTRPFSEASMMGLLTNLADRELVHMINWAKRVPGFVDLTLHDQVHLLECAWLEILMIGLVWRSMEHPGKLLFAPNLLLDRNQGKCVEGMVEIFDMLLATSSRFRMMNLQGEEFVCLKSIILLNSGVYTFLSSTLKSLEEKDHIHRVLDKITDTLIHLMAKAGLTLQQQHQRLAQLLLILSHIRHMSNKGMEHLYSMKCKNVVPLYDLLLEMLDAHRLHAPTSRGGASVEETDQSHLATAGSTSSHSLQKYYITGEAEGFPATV

[2] = target: full-length human estrogen receptor β (Homo sapiens, UniProt Q92731); test: Competitive radiometric ligand binding assay, ERβ; settings: relative binding affinity, estradiol = 100; single determinations for RBA < 0.01
Summary of the method: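 Full-length human ERβ incubated with radiolabelled estradiol tracer and competing test compound on ice for 18–24 h. Receptor-bound tracer was adsorbed onto hydroxyapatite, washed with buffer, and counted by scintillation. Affinity was expressed as RBA relative to estradiol = 100. Most values are the average of 2–3 determinations ± SD.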

RAW264.7 cells = test: Toxicity; type: cell-based; settings: read-out: IC50 Toxicity (Tox.), Alamar blue cell viability
Summary of the method: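 RAW264.7 cells were grown in RPMI 1640 with 10% FCS, 50 μM 2-mercaptoethanol and penicillin/streptomycin. Cells were seeded at 50,000 per well in phenol-red-free medium ≥12 h beforehand. In the TNFα assay setting, cells were dosed with test compound from 50 μM to 0.023 μM (three-fold steps) or DMSO. Viability was read by Alamar blue. Means ± SD are from 3 independent experiments.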

Chain of full-length human estrogen receptor β (Q92731 whole entry): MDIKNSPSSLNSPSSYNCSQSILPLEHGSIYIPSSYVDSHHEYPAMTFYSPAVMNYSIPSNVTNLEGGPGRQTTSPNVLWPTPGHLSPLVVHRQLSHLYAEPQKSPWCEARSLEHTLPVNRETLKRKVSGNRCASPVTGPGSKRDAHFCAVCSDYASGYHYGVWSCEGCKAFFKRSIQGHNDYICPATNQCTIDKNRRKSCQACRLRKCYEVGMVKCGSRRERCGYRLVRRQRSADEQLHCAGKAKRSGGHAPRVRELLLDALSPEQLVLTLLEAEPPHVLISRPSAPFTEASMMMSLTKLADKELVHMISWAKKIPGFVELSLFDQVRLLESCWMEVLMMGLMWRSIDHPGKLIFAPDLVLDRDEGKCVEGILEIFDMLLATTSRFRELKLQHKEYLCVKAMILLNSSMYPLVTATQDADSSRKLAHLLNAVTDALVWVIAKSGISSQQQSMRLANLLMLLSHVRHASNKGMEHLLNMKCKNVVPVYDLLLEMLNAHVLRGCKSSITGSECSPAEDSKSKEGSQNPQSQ

Cc1c(-c2ccc(O)cc2)nn(-c2ccc(O)cc2)c1-c1ccc(OCCN2CCCCC2)cc1 [Compound 1, methyl-piperidino-pyrazole]
RBA ERα [1]: 12.0 ± 2.0
RBA ERβ [2]: 0.05 ± 0.01
IC50 (RAW264.7 cells): 11.5 ± 2.4 µM
